Here are results for six molecules from ChEMBL document CHEMBL5096201, “Rufomycins or Ilamycins: Naming Clarifications and Definitive Structural Assignments” (J Nat Prod, 2021).

SMILES strings stand for the structures. In brackets after ≈: the same amount, converted by molar mass.

Assay [1] is described as follows: Binding affinity to N-terminal domain of Mycobacterium tuberculosis ClpC1 expressed in Escherichia coli BL21 (DE3) assessed as dissociation constant by surface plasma resonance assay. The procedure, abridged: (§1)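 SPR with ClpC1 N-terminal domain or full-length protein. Association and dissociation rate constants (ka, kd) come from global fitting of double-referenced sensorgrams to a 1:1 Langmuir model. KD is calculated as kd/ka.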

For assay [2], the system named is Mycobacterium tuberculosis. The assay can be described thus: Antimycobacterial activity against Mycobacterium tuberculosis incubated for 7 days by microplate alamar blue assay. To be noted: 168 h, time 7 day. Format: functional. The method in brief:
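Microplate Alamar Blue readout by fluorescence. MIC is the lowest concentration giving a 90% fluorescence reduction relative to untreated bacterial controls.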
(The colour change of resazurin is a common sign of viable cells or microbes.)

Assay [3] in a line: Binding affinity to in full length Mycobacterium tuberculosis ClpC1 expressed in Escherichia coli BL21 (DE3) assessed as dissociation constant by surface plasma resonance assay. The procedure, abridged:
as §1

Usually Kd stands for the concentration at which binding is half-saturated. As usually defined, the MIC90 is the lowest concentration that inhibits either 90% of growth or 90% of the strains tested, depending on the study.

Consider `C/C=C/C[C@@H]1NC(=O)[C@H](CC(C)C)N2C(=O)[C@H](C[C@H](C)[C@H]2O)N(C)C(=O)[C@H](C)NC(=O)[C@H](Cc2ccc(O)c([N+](=O)[O-])c2)NC(=O)[C@H](CC(C)C)N(C)C(=O)[C@H](Cc2cn(C(C)(C)[C@H]3CO3)c3ccccc23)NC1=O`, for which the Kd in assay [1] was determined as 32 nM; in assay [3], 31 nM. Besides, the MIC90 in assay [2] came to 0.021 µM (≈ 0.0219 µg/mL).
For `C/C=C/C[C@@H]1NC(=O)[C@H](CC(C)C)N2C(=O)[C@H](C[C@H](C)[C@@H]2O)N(C)C(=O)[C@H](C)NC(=O)[C@H](Cc2ccc(O)c([N+](=O)[O-])c2)NC(=O)[C@H](CC(C)C)N(C)C(=O)[C@H](Cc2cn(C(C)(C)[C@H]3CO3)c3ccccc23)NC1=O`, in that order: 29 nM, 27 nM and 0.012 µM (≈ 0.0125 µg/mL).
For the molecule `C/C=C/C[C@@H]1NC(=O)[C@H](CC(C)C)N2C(=O)[C@H](C[C@@H](C)[C@@H]2O)N(C)C(=O)[C@H](C)NC(=O)[C@H](Cc2ccc(O)c([N+](=O)[O-])c2)NC(=O)[C@H](CC(C)C)N(C)C(=O)[C@H](Cc2cn(C(C)(C)[C@H]3CO3)c3ccccc23)NC1=O`, the results for the Kd in assay [1] and in assay [3] were 186 nM and 209 nM, respectively. For the same molecule, the MIC90 in assay [2] amounted to 0.047 µM (≈ 0.049 µg/mL).
For `C/C=C/C[C@@H]1NC(=O)[C@H](CC(C)C)N2C(=O)[C@H](C[C@@H](C)[C@H]2O)N(C)C(=O)[C@H](C)NC(=O)[C@H](Cc2ccc(O)c([N+](=O)[O-])c2)NC(=O)[C@H](CC(C)C)N(C)C(=O)[C@H](Cc2cn(C(C)(C)[C@H]3CO3)c3ccccc23)NC1=O`, in that order: 183 nM, 178 nM and 0.046 µM (≈ 0.0479 µg/mL).
In turn, `NNC(=O)c1ccncc1` [ISONIAZID] showed an MIC90 in assay [2] of 0.463 µM (≈ 0.0635 µg/mL).
`CO[C@H]1/C=C/O[C@@]2(C)Oc3c(C)c(O)c4c(O)c(c(/C=N/N5CCN(C)CC5)c(O)c4c3C2=O)NC(=O)/C(C)=C\C=C\[C@H](C)[C@H](O)[C@@H](C)[C@@H](O)[C@@H](C)[C@H](OC(C)=O)[C@@H]1C` [RIFAMPIN] displayed an MIC90 in assay [2] of 0.028 µM (≈ 0.023 µg/mL).
